eIF4H inh: human eIF4H binding inhibitors, primary screen, translation initiation inhibitor project, biochemical, uHTS, fluorescence polarization | Eukaryotic translation initiation factor 4H (Homo sapiens), Q15056 | inhibition, % at 35 µM | eIF4H fluorescence polarization binding assay | hit rate 0.94% among 290,000;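 further: calls also rest on retests at 20 µM and on dose response follow-up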
SKN-1 block: suppressors of acrylamide-induced Pgst-4::GFP reporter in worms, primary screen, SKN-1 inhibitor project, whole organism, uHTS, GFP/RFP fluorescence ratio, strain VP596. hit rate 0.49% among 360,000. C. elegans VP596 Pgst-4::GFP/RFP ratio, 24 h. inhibition, % at 21.8 µM;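 active means interference check ratio from 0.5 to 1.5 plus GFP to RFP signal ratio inhibition reaching or exceeding a fixed threshold, cut at about 30% in these data, passing the limit was not always enough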
MT1-MMP act inh: blockers of MT1-MMP proenzyme processing, primary screen, HT1080 RFP-PRO-GFP cells, GFP/RFP fluorescence. Matrix metalloproteinase-14 (Homo sapiens), P50281. GFP/RFP ratio fluorescence, overnight; percent of plate control window, DMSO zero. GFP/RFP ratio change, % at 20 µM. hit rate 0.061% among 360,000;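 active means GFP/RFP ratio change of at least 30% with cell ATP level not reduced by more than half and red fluorescence within 50% of control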
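Read-out: GFP/RFP fluorescence ratio; Test system: RFP-PRO-GFP reporter HT1080 cells; Compound dosing: single-point 20 µM compound, 1% DMSO; Times: overnight compound exposure at 37 °C.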
PABP1 MLLE inh: inhibitors of PABP1 MLLE–PAM2 peptide binding, primary screen, biochemical, fluorescence polarization, FITC-PAM2, GST-MLLE; inhibition, % at 20 µM; AID 588489, 2011; hit rate 0.36% among 360,000; in the data active means inhibition above about 35%, passing the limit was not always enough;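 further: plate controls were DMSO wells with GST-MLLE for no effect and wells lacking GST-MLLE protein for full effect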
Target sequence (P11940 whole entry, looked up): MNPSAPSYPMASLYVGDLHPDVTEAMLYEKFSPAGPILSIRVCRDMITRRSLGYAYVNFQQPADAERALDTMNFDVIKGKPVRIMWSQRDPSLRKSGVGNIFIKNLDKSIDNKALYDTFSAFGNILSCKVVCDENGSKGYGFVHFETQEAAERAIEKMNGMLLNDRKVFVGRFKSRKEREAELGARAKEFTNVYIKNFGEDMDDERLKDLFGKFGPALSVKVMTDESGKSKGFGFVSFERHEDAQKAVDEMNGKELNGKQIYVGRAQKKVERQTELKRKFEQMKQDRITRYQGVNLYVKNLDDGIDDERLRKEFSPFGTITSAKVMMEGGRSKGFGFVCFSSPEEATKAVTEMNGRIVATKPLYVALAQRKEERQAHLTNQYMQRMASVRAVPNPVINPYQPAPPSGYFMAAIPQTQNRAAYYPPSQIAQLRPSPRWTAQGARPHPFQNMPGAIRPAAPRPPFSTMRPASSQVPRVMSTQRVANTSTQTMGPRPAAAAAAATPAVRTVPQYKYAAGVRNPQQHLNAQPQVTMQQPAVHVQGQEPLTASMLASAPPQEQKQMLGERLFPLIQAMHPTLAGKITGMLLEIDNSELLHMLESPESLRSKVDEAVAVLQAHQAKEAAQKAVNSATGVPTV
PABP polyA inh: PABP poly(A) RNA binding inhibitors, primary screen, biochemical, fluorescence polarization, uHTS; Polyadenylate-binding protein 1 (Homo sapiens), P11940; inhibition, % at 35 µM; hit rate 1% among 290,000;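 further: calls also rest on retests at 20 µM and on dose response follow-up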
Starred values were filed as active, the others as inactive. Shown are actives, neighbours in structure and some others; about 1.7% of the full set was active somewhere. Unless noted, how the calls were made is not given here.

Screening O=C(CSc1ncn(-c2ccccc2)n1)Nc1nc2c(s1)CCCC2 returned eIF4H inh 74*, SKN-1 block -6, MT1-MMP act inh 1, PABP1 MLLE inh 19 and PABP polyA inh 31*.
`CCCCC1OC23CCCCC2C(C#N)(C#N)C1(C#N)C(=N)O3` (stereo not given) gave eIF4H inh inconclusive, SKN-1 block 28, MT1-MMP act inh -2, PABP1 MLLE inh 23 and PABP polyA inh -6.
For Cc1cc(C)c(NC(=O)NC(=O)c2cccc(F)c2)c(C)n1 the results were eIF4H inh -3, SKN-1 block 7, MT1-MMP act inh 2, PABP1 MLLE inh -8 and PABP polyA inh 9.
`COc1cc(C(=S)N2CCC(C(N)=O)CC2)ccc1O` gave eIF4H inh -6, SKN-1 block 9, MT1-MMP act inh 4, PABP1 MLLE inh 19 and PABP polyA inh 0.
Screening COc1cc(/C=C2\SC(=S)N(NC(=O)c3cccnc3)C2=O)ccc1O returned eIF4H inh 25, SKN-1 block -2, MT1-MMP act inh -35, PABP1 MLLE inh -95 and PABP polyA inh -4.
Screening Cc1cc(C(=O)N/N=C/c2ccc([N+](=O)[O-])o2)c(C)o1 returned eIF4H inh 39, SKN-1 block -1, MT1-MMP act inh -5, PABP1 MLLE inh 17 and PABP polyA inh 14.
`COc1ccc(NS(=O)(=O)c2cccc(NC(=O)CCC(=O)c3ccc(Cl)cc3)c2)cc1` gave eIF4H inh active, SKN-1 block 7, MT1-MMP act inh 1, PABP1 MLLE inh -4 and PABP polyA inh 60.
Screening Cc1ccc(S(=O)(=O)N(CC(=O)NC2CC2)c2ccc(C)c(Cl)c2)cc1 returned eIF4H inh 5, SKN-1 block 13, MT1-MMP act inh 2, PABP1 MLLE inh -1 and PABP polyA inh 8.
For CCN(CC)C(=O)CN1C(=O)/C(=C/c2ccccc2)SC1=S the results were eIF4H inh -3, SKN-1 block -5, MT1-MMP act inh 2, PABP1 MLLE inh 23 and PABP polyA inh 13.
`Cc1cc(C)cc(-n2c(SCC(=O)Nc3cccc(S(=O)(=O)NC4=NCCCCC4)c3)nc3ccccc3c2=O)c1` gave eIF4H inh active, SKN-1 block 6, MT1-MMP act inh -23, PABP1 MLLE inh -12 and PABP polyA inh 97*.
For CC(C)NC(=O)C1(C)CCN1C(=O)C(c1ccccc1)c1ccccc1 (stereo not given) the results were SKN-1 block 21, MT1-MMP act inh 8 and PABP1 MLLE inh -10.
Screening Cc1c(C(=O)O)cccc1-c1ccc(/C=N/n2cnnc2)o1 returned eIF4H inh 53*, SKN-1 block -9, MT1-MMP act inh -3, PABP1 MLLE inh -22 and PABP polyA inh 43*.
Screening Cc1ccc(Nc2nc(N)[nH]c(=O)c2N=O)cc1 returned eIF4H inh inconclusive, SKN-1 block 5, MT1-MMP act inh 0, PABP1 MLLE inh 20 and PABP polyA inh 39*.
`CNC(=O)NC(=O)C(c1ccccc1)N(C)CC1COc2ccccc2O1` (stereo not given) gave eIF4H inh 3, SKN-1 block 11, MT1-MMP act inh 2, PABP1 MLLE inh -4 and PABP polyA inh 6.
`COc1ccc(NC(=S)NC(=O)c2ccccc2)cn1` gave eIF4H inh 7, SKN-1 block 2, MT1-MMP act inh 2, PABP1 MLLE inh 42* and PABP polyA inh 3.
Screening Cn1c(CNC(=O)CNC(=O)c2ccc(C(C)(C)C)cc2)cc(=O)n(C)c1=O returned eIF4H inh -12, SKN-1 block 10, MT1-MMP act inh 0, PABP1 MLLE inh -15 and PABP polyA inh -1.
For CCCC1NC(=O)c2cc3ccccc3cc2-n2c1nc1cc(Cl)ccc1c2=O (stereo not given) the results were SKN-1 block 17, MT1-MMP act inh -5 and PABP1 MLLE inh -5.
For O=C(O)c1cc(-c2ccc(/C=c3\sc4nc5ccc(Br)cc5n4c3=O)o2)ccc1Cl the results were eIF4H inh 55* and PABP polyA inh 54*.
O=[N+]([O-])c1ccccc1S(=O)(=O)NCCSc1ccccc1 was read as eIF4H inh 8, SKN-1 block -2, MT1-MMP act inh -2, PABP1 MLLE inh -13 and PABP polyA inh -14.
Cc1cccc(N2CCN(C(=O)c3ccccc3SCC(=O)N3CCCC3)CC2)c1C was read as SKN-1 block -7, MT1-MMP act inh 16 and PABP1 MLLE inh 8.
Screening Cc1ccc(/C=C2\C(=O)Nc3ccccc32)o1 returned eIF4H inh 87*, SKN-1 block 9, MT1-MMP act inh -3, PABP1 MLLE inh 23 and PABP polyA inh 1.4*.
CCCNC(=O)NCCc1c(C)[nH]c2ccccc12 was read as eIF4H inh -2, SKN-1 block -2, MT1-MMP act inh -5, PABP1 MLLE inh 53* and PABP polyA inh -2.
OCCCNc1cc(-c2ccccc2)nc2cc(-c3ccc(F)cc3)nn12 was read as eIF4H inh -11, SKN-1 block 14, MT1-MMP act inh 6, PABP1 MLLE inh 0 and PABP polyA inh 0.
C/C(=N\OCc1ccccc1C#N)c1cc2ccccc2o1 was read as eIF4H inh -8, SKN-1 block -1, MT1-MMP act inh 1, PABP1 MLLE inh 4 and PABP polyA inh -6.
For CCCCCCn1c(SCC(=O)Nc2cc(C)on2)nc2ccccc2c1=O the results were eIF4H inh -4, SKN-1 block 0, MT1-MMP act inh -5, PABP1 MLLE inh -10 and PABP polyA inh -1.
COc1ccc(CNC(=O)c2c(N)n(CCCN3CCOCC3)c3nc4ccccc4nc23)cc1 was read as eIF4H inh 9, SKN-1 block 36*, MT1-MMP act inh -1, PABP1 MLLE inh -4 and PABP polyA inh 19.
Cc1ccccc1CSCC(=O)NC(=O)NCc1ccco1 was read as eIF4H inh 55*, SKN-1 block 4, MT1-MMP act inh -2, PABP1 MLLE inh 12 and PABP polyA inh 45*.
Screening CCOc1ccc(-c2ccc(/C=C3/C(=N)N4C(C)=CSC4=NC3=O)o2)c([N+](=O)[O-])c1 returned eIF4H inh 80*, SKN-1 block 17, MT1-MMP act inh 21, PABP1 MLLE inh -10 and PABP polyA inh 5.9*.
Screening COc1ccc(NC(=O)C2(C)CCN2CCc2ccccc2)cc1OC (stereo not given) returned SKN-1 block 18, MT1-MMP act inh 4 and PABP1 MLLE inh -3.
